Screens as filed in PubChem BioAssay.
PTEN del growth – PTEN-deleted cell growth suppression. HCT116 PTEN-null viability, CellTiter-Glo, 60 h; hits give low values. 1.2% of 140,000 active. viability, % at 10 µM;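 active = viability at or below a set limit, 4 SD under the median of all tested compounds, cut at about 3.7% in these data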;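 note: PTEN knockout HCT116 line with beta catenin targeted HCT116 as companion control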
L major viab – Leishmania major promastigote growth inhibition; Leishmania major promastigotes, resazurin fluorescence viability; inhibition, % at 10 µM; 9% of 200,000 active; AID 1063; in the data active = inhibition above about 50%;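 note: promastigotes grown with compound for 44 hours at 28 °C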
Dynein transport – dynein cargo transport inhibition. 3617.4 mouse cells, GR-EGFP nuclear translocation imaging; test concentration mostly 20 µM; stimulated with dexamethasone, 1 µM; hits give low values. z-score, hits read low. 0.47% of 220,000 active. AID 1381;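 active = plate z-score of nuclear minus cytoplasmic receptor signal below a set negative limit, without overly bright fluorescence or cell loss, cut at about -3.5 in these data, passing the limit was not always enough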;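 note: z-score of nuclear minus cytoplasmic ring GR-EGFP intensity difference per well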
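Buffer or medium: tet-free medium with charcoal-stripped serum / Also added: dexamethasone agonist, 1.0 µM final, for 30 min / Timing: induction 48 h, compound 1 h, agonist 30 min / Measured by: high-content fluorescence imaging after fixation / Read-out: nuclear-to-cytoplasmic GR-EGFP distribution per well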
HCT116 bCat-KO – beta-catenin-lacking colon tumor cell growth suppression; HCT116 beta-catenin knockout viability, CellTiter-Glo, 60 h; hits give low values; viability, % at 10 µM; 1.5% of 140,000 active;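 active = viability at or under a set limit, the compound median less 4 SD, cut at about 6% in these data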;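 note: 0% = Hyamine 1622 control at 20 µM and 100% = untreated cell control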
Autophagy mod – autophagy modulation, high-content screen. MEF GFP-LC3 puncta imaging; test concentration mostly 10 µM. calls only at 10 µM (by protocol). 0.98% of 190,000 active;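 active = percentage of spot-positive cells more than 3 SD above its plate mean, without a fluorescence outlier flag or 80% toxicity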;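 note: spot-positive cell cutoff set from DMSO-treated cells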
* marks the source's active call; other numbers are inactive results; i = inactive; / = no result shown; + = active, no number. Rows were chosen to be rich in hits. Some 9.2% of all compounds tested hit in one or more screens of this group.

SMILES	PTEN del growth	L major viab	Dynein transport	HCT116 bCat-KO	Autophagy mod
COc1ccc2c(c1)[nH]c(=O)c1sc3ccccc3c12	9	-1	-1.1	5.1*	i
CN(CCc1cnn(C)c1)Cc1cn[nH]c1-c1ccc(-c2ccccc2)cc1	/	90*	0.51	/	i
COc1ccc(OC)c(NC(=O)c2cccc(Cn3cc(Br)c([N+](=O)[O-])n3)c2)c1	83	100*	-0.33	86	i
Cc1nc(NC(=O)c2ccccc2)sc1-c1csc(NCc2ccccc2)n1	66	86*	0.057	73	i
c1cncc(Cc2cc3ccccc3[nH]2)c1	92	50*	0.85	98	i
CC1CCN(C(=S)NC(=O)c2cccs2)CC1	/	-7	-0.27	/	i
O=C1CN(C(=O)c2ccccc2)c2ccccc2N1	101	-4	0.099	96	i
O=C(Nc1ccccc1)Nc1ncc([N+](=O)[O-])s1	/	11	1.4	/	+
CC(=O)N1CCN(C(=S)c2ccc(N(C)C)cc2)CC1	101	-8	-0.075	97	i
CCOc1ccc(S(=O)(=O)N(CC(=O)NC2CCCCC2C)Cc2ccco2)cc1 (stereo not drawn)	96	87*	0.46	89	i
CCOc1ccccc1N(C(=O)Nc1ccc(Cl)cc1)C1=NC(C)CS1 (stereo not drawn)	96	0	-0.82	91	i
COc1ccccc1NS(=O)(=O)c1cc(NC(=O)c2sccc2C)ccc1N1CCOCC1	/	/	-0.46	/	/
CC(C)(C)n1nnnc1C(c1cccnc1)N1CCN(c2ccccc2)CC1 (stereo not drawn)	95	78*	-0.34	84	i
CCOC(=O)c1cnc(-n2nc(C)cc2C)nc1NC1CCCCC1	2.1*	100*	-0.15	1.9*	i
COc1cccc(/C=N/NC(N)=S)c1OCc1cccc(Cl)c1	73	70*	-0.86	75	i
O=C(CC(SCCO)c1ccc(F)cc1)c1ccco1 (stereo not drawn)	2.5*	84*	-2.4	4.0*	i
CCCOc1ccc(C(=O)NCC2OCCc3ccccc32)cc1OC (stereo not drawn)	/	0	0.65	/	i
CC(/C=C/c1ccccc1)=N\NC(=O)c1ccc(Br)cc1	/	-5	-0.58	/	i
Cc1cccc(OCCCCCn2ccnc2)c1	88	100*	0.045	87	i
O=C1/C(=C/c2ccccc2)CCCc2ccccc21	99	6	-0.43	95	i
COc1ccc(NC(=S)Nc2ccc(C)c(S(=O)(=O)N3CCCCC3)c2)cc1	39	76*	-0.29	38	i
Cc1ccc(SCC(=O)Nc2ccc(F)cc2[N+](=O)[O-])cc1C	88	-5	-0.082	93	i
NC(=S)N/N=C\c1c(OCc2ccccc2Cl)ccc2ccccc12	/	64*	0.83	/	i
Cc1ccc(N2C(=O)C(Cc3ccc(O)cc3)NC2=S)cc1C (stereo not drawn)	97	-5	-0.57	86	i
CC(=O)Oc1cc2c3c(c1)/C(=C1/SC(=S)NC1=O)C(=O)N3C(C)(C)C=C2C	/	/	1.4	/	/
SMILES	PTEN del growth	L major viab	Dynein transport	HCT116 bCat-KO	Autophagy mod
O=C(Nc1ccc(Cc2ccncc2)cc1)c1cccc([N+](=O)[O-])c1	69	74*	0.39	71	i
Cn1c(Cc2csc(N)n2)nnc1SCC(=O)NCc1ccccc1	101	-2	-0.53	98	i
Cc1ccc(NC(=O)c2nn(C34CC5CC(CC(C5)C3)C4)cc2[N+](=O)[O-])cc1	55	59*	-0.79	56	i
CCCCOc1ccc(C(=O)OC2CC(C)N(C)CC2C)cc1 (stereo not drawn)	63	98*	3.8	54	i
CCCCC(NC(=O)c1ccc(Cl)cc1)C(=O)O (stereo not drawn)	108	86*	0.67	97	/
O=C(N=Nc1c(O)[nH]c2ccc([N+](=O)[O-])cc12)c1ccccc1Cl	/	/	-0.57	/	/
O=C1CCC(=O)N(O)CCCCCNC(=O)CCC(=O)N(O)CCCCNC(=O)CCC(=O)N(O)CCCCCN1	/	/	0.13	/	/
COc1ccc(CNC(=O)c2c(F)c(F)c(F)c(F)c2F)cc1	88	53*	-0.21	85	i
CCc1ccccc1NC(=S)NC1CC2CCC(C1)N2Cc1ccc(F)cc1 (stereo not drawn)	/	95*	0.42	/	i
CC(C)C[C@H](N)c1cn([C@@H](CCCCN)C(=O)N2CCNCC2)nn1	/	-3	-0.71	/	i
O=C1OCCC1Sc1nnc(-c2ccc(Cl)cc2Cl)o1 (stereo not drawn)	/	/	1.7	/	/
CCCCCc1ccc(S(=O)(=O)NCCc2ccncc2)cc1	70	78*	-0.48	60	i
OCCCNCc1ccc(-c2ccccc2)cc1	/	92*	1.5	/	i
Cn1c(C(=O)OC(C(=O)NC2CCCC2)c2ccncc2)cc2sccc21 (stereo not drawn)	88	11	4.4	96	i
CC(C)(C)N1CC(C(=O)O)CC1=O (stereo not drawn)	/	-8	-0.92	/	i
CCOc1ccc(NCc2cc3c(C(C)(C)C)nn(-c4ccccc4)c3[nH]c2=O)cc1	1.2*	5	0.28	2.3*	i
COc1ccc(C[C@H]2CN3C(=NC[C@H]3C)N2CCNC(=O)c2ccc(C)c(Br)c2)cc1	/	53*	0.71	/	i
O=C(Cc1ccc(F)cc1)Nc1nnc(SCC(=O)NC2CCCC2)s1	/	-5	-0.25	/	i
Cc1ccc(Cn2nc(C)c(NC(=O)CCCn3nc(C)c([N+](=O)[O-])c3C)c2C)cc1	95	52*	-0.43	95	i
COc1cc(NC(=O)c2ccccc2[N+](=O)[O-])ccc1NC(=O)C(C)C	107	-9	0.39	101	i
Cc1ccc(C(=O)Nc2nnc(-c3ccncc3)o2)cc1	/	53*	-1.1	/	i
O=C(CSc1nc2ccc([N+](=O)[O-])cc2[nH]1)c1ccc2ccccc2c1	82	0	0.91	83	i
COc1ccc(CCNC(=O)c2cc(C3CC3)on2)cc1OC	/	/	0.27	/	/
COc1ccc(S(=O)(=O)NCC(c2cccnc2)N2CCN(c3ccccc3OC)CC2)cc1C (stereo not drawn)	88	98*	1.5	77	i
O=C(c1cccs1)N1N=C(c2ccc(O)cc2)CC1c1ccccc1 (stereo not drawn)	75	64*	1.6	79	i
SMILES	PTEN del growth	L major viab	Dynein transport	HCT116 bCat-KO	Autophagy mod
CCOCC(=O)N1CCN(c2ccc([N+](=O)[O-])cc2)CC1	98	6	-0.79	89	i
O=C(O)c1cccc2cccnc12	102	-3	-0.78	94	i
CC(O)(CS(=O)(=O)Cc1ccc(Cl)cc1)C(=O)Nc1cccc(C(F)(F)F)c1 (stereo not drawn)	83	1	0.16	72	i
CCn1c(SCC(=O)NC(C)C)nnc1-c1cccs1	96	-5	0.93	83	+
Cc1c(Cl)cccc1NC(=S)N(Cc1cccnc1)Cc1ccccc1Cl	/	95*	2.2	/	i
Clc1ccc(SCCOCCN2CCc3ccccc3C2)cc1	/	88*	1.2	/	i
